According to ChEMBL document CHEMBL1141534, “Synthesis of all stereoisomers of 3-hydroxypipecolic acid and 3-hydroxy-4,5-dehydropipecolic acid and their evaluation as glycosidase inhibitors” (Bioorg Med Chem Lett, 2008):

Assays:
[1] = target: T1, Beta-glucuronidase (Bos taurus) (UniProt A3KMY8); assay: Inhibition of bovine liver beta-glucuronidase; parameters: concentration or dose not given beside the values; settings: concentration not given here
T1 sequence (whole entry): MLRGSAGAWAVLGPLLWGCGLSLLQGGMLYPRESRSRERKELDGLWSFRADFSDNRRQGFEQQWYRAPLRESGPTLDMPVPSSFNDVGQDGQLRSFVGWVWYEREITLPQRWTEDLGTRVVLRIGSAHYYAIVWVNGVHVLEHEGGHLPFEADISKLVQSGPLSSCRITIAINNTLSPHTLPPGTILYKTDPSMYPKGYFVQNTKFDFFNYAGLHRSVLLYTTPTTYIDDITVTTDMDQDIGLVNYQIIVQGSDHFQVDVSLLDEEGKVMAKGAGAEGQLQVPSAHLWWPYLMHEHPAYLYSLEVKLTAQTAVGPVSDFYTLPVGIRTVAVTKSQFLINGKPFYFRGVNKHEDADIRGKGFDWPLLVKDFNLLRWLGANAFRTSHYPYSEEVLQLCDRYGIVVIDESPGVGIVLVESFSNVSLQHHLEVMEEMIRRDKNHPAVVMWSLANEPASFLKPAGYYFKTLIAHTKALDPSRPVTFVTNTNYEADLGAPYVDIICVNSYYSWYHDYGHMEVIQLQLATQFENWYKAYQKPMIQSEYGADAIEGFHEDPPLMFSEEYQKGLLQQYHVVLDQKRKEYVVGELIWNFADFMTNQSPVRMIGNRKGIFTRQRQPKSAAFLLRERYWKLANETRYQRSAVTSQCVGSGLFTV
In short: (§1)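 Enzyme activity was measured with the matching p-nitrophenyl glycoside as substrate at 10 mM, at each enzyme's optimum pH, with a suitable amount of enzyme per reaction. For line 4, the α-N-acetylgalactosaminidase came from chicken liver.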

Escherichia coli = assay: Inhibition of Escherichia coli beta-glucuronidase; parameters: concentration or dose not given beside the values; settings: concentration not given here; in short: as §1
Bos taurus = species on record: Bos taurus; assay: (§2) Inhibition of bovine kidney beta-N-acetylglucosaminidase; parameters: concentration or dose not given beside the values; settings: concentration not given here; in short: as §1
[2] = system: alpha-N-acetylgalactosaminidase (Gallus gallus); assay: Inhibition of chick liver alpha-N-acetylgalactosaminidase; parameters: concentration or dose not given beside the values; settings: concentration not given here
[3] = as §2; parameters: species or system Bos taurus; in short: as §1

inhibition [1] [%]	inhibition (Escherichia coli) [%]	inhibition (Bos taurus) [%]	inhibition [2] [%]	IC50 [3] [µM]	SMILES
8.6	3.3	7.3	0.2		O=C(O)[C@H]1NCC=C[C@H]1O
19	2	58	25	720	O=C(O)[C@H]1NCC=C[C@@H]1O
10	0.9	0.8	1.3		O=C(O)[C@@H]1NCC=C[C@@H]1O
0.2	0.9	15	3.2		O=C(O)[C@@H]1NCC=C[C@H]1O
0.62	20	32	1.3		O=C(O)[C@@H]1NCCC[C@H]1O
0.89	31	38	5.2		O=C(O)[C@H]1NCCC[C@@H]1O
15	23	47	3.2		O=C(O)[C@@H]1NCCC[C@@H]1O
0.18	24	20	2.5		O=C(O)[C@H]1NCCC[C@H]1O
